{"source": "PubChem BioAssay AID504382", "about": "(The Scripps Research Institute Molecular Screening Center, 2011)", "note": "Among all 2,500 compounds or so, about 460 (18%) were called active.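 How the source made its calls: active means mean activation above a cutoff of low control average plus 3 SD from the earlier screen (cut at about 12% in these data); inactive means the rest.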 The list is a sample of the results.", "data": [{"assay": "compound fluorescence interference without thin filaments, confirmation, artefact control for cardiac RTF calcium sensitizer project, biochemical (AID 504382)", "conditions": "IANBD fluorescence interference counterscreen, buffer, EC20 Ca2+; at 7.2 µM; active compounds read high; scaled: EC20 calcium 0, EC100 calcium 100", "outline": "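Medium: MOPS/KCl/MgCl2/EGTA/NTA/DTT buffer, pH 7.2 | Reagent: EC20 calcium, 0.472 mM | Compound dosing: 7.2 µM single dose | Times: 15 min compound exposure at 25 °C | Signal: Fluorescence, 480/540 nm | Measure: Interference relative to controls | Repeats: Triplicate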", "values": [{"molecule": "CC(C)(Cc1cccc(CC(C)(C)C(=O)O)c1)C(=O)O", "fluorescence artifact activation": "0.07% (inactive)"}, {"molecule": "O=C1c2c(O)cc(O)cc2O[C@@]12c1c(cc(O)c3c1O[C@H](c1ccc(O)cc1)[C@@H](O)C3)O[C@@H]2c1ccc(O)cc1", "fluorescence artifact activation": "0% (inactive)"}, {"molecule": "CCOC(=O)C1CCCN(C(=O)c2cccc(S(=O)(=O)N3CC(C)OC(C)C3)c2)C1", "note": "(centres undefined)", "fluorescence artifact activation": "0.05% (inactive)"}, {"molecule": "CCCC(=O)NCCCc1nc2ccccc2n1C", "fluorescence artifact activation": "43.2% (active)"}, {"molecule": "CCN1CC=C2C(C1)C(c1ccc(Cl)s1)C(C#N)=C(N)C2(C#N)C#N", "note": "(centres undefined)", "fluorescence artifact activation": "2.16% (inactive)"}, {"molecule": "O=c1c(-c2ccc(O)cc2O)coc2cc(O)cc(O)c12", "fluorescence artifact activation": "0.09% (inactive)"}, {"molecule": "N=c1n(Cc2ccccc2)c2ccccc2n1CC(O)c1ccco1", "note": "(centres undefined)", "fluorescence artifact activation": "7.18% (inactive)"}, {"molecule": "COc1ncnc2c1NC1=C(S2)C(=NCCC(=O)O)CC(C)(C)C1", "fluorescence artifact activation": "19.4% (active)"}, {"molecule": "O=C(CSC1=NS(=O)(=O)c2ccccc2N1)N1CCCCC1", "fluorescence artifact activation": "1.61% (inactive)"}, {"molecule": "Cc1ccc(C(=O)NNC(=O)CSc2nnc(-c3ccncc3)n2-c2ccc(C)cc2)cc1", "fluorescence artifact activation": "0.09% (inactive)"}, {"molecule": "COCCn1c(SCC(=O)Nc2ccc(NC(=O)c3ccco3)c(OC)c2)nc2ccccc2c1=O", "fluorescence artifact activation": "1.13% (inactive)"}, {"molecule": "Cc1nc(Cl)c2c(n1)NC1=C(O2)C(=O)CCC1", "fluorescence artifact activation": "0.77% (inactive)"}, {"molecule": "O=C(COC(=O)C1CCCCC1)Nc1ccc([N+](=O)[O-])cc1", "fluorescence artifact activation": "28.8% (active)"}, {"molecule": "COc1ccc(C)cc1NC(=O)C12CCC(C)(C(=O)O1)C2(C)C", "note": "(centres undefined)", "fluorescence artifact activation": "6.57% (inactive)"}, {"molecule": "CSCC(O)Cn1ncc2ccccc2c1=O", "note": "(centres undefined)", "fluorescence artifact activation": "-0.02% (inactive)"}, {"molecule": "Cc1ccc(C)c(S(=O)(=O)N2CCCC2CNC(=O)C(=O)NC2CC2)c1", "note": "(centres undefined)", "fluorescence artifact activation": "0.11% (inactive)"}, {"molecule": "NC(=O)C1CCN(C(=O)c2ccc(-c3ccccc3)cc2)CC1", "fluorescence artifact activation": "4.63% (inactive)"}, {"molecule": "O=C(NCc1ccc(F)cc1)c1cccc2c1C(=O)c1ccc(N3CCC(Cc4ccccc4)CC3)cc1S2(=O)=O", "fluorescence artifact activation": "0.01% (inactive)"}, {"molecule": "C[C@H](CO)N1C[C@H](C)[C@@H](CN(C)S(=O)(=O)c2cccs2)Oc2c(NC(=O)Nc3ccc4c(c3)OCO4)cccc2C1=O", "fluorescence artifact activation": "2.08% (inactive)"}, {"molecule": "O=C(CSC1CC(=O)N(c2ccc(C(=O)O)cc2)C1=O)Nc1ccc2ccccc2c1", "note": "(centres undefined)", "fluorescence artifact activation": "0.06% (inactive)"}, {"molecule": "COc1ccc2[nH]c(C(=O)N3CCC(Cc4ccccc4)CC3)cc2c1", "fluorescence artifact activation": "0.13% (inactive)"}, {"molecule": "CC(C)(CO)NCC#Cc1ccccc1", "fluorescence artifact activation": "-0.01% (inactive)"}, {"molecule": "CCSc1nnc(-c2sc3nnc(-c4ccccc4)c(-c4ccccc4)c3c2N)o1", "fluorescence artifact activation": "0.15% (inactive)"}, {"molecule": "Cc1ccc(-c2ccc(CO)o2)cc1N", "fluorescence artifact activation": "28.2% (active)"}, {"molecule": "COc1cc(NC(=O)[C@@H]2CCCN2S(=O)(=O)c2cccc3cccnc23)cc(OC)c1OC", "fluorescence artifact activation": "0.18% (inactive)"}, {"molecule": "COc1cc(/C=C/c2sc3ccccc3[n+]2CCCS(=O)(=O)[O-])ccc1O", "fluorescence artifact activation": "1.3% (inactive)"}, {"molecule": "CC(C)C(=O)c1cc2c(cc1NC(=O)c1ccccc1)OCCO2", "fluorescence artifact activation": "0.02% (inactive)"}, {"molecule": "CCc1ccc(/C=N/n2c(C)cc(C)c(C#N)c2=O)cc1", "fluorescence artifact activation": "0.12% (inactive)"}, {"molecule": "CCc1ccc(C(=O)NNc2ccccc2F)cc1", "fluorescence artifact activation": "1.03% (inactive)"}, {"molecule": "O=C1c2ccccc2-c2onc3ccc(N4CCCC4)c1c23", "fluorescence artifact activation": "0.15% (inactive)"}, {"molecule": "COC(=O)c1ccc(NC(=O)c2cccc(OC)c2)cc1", "fluorescence artifact activation": "0.1% (inactive)"}, {"molecule": "CCCn1c(CN2CCN(C(=O)OCC)CC2)nc2cc(NC(=O)CC)ccc21", "fluorescence artifact activation": "0.01% (inactive)"}, {"molecule": "CN(C)c1ccc(/C=C2\\SC(=S)N(Nc3ncc(C(F)(F)F)cc3Cl)C2=O)cc1", "fluorescence artifact activation": "1.93% (inactive)"}, {"molecule": "COc1ccc(/C=C/c2nc3sc4c(c3c(=O)o2)CCC4)cc1", "fluorescence artifact activation": "121% (active)"}, {"molecule": "O=C(CCc1ccc(S(=O)(=O)NCCc2ccccc2)cc1)N1CCN(Cc2ccc3c(c2)OCO3)CC1", "fluorescence artifact activation": "-0.04% (inactive)"}, {"molecule": "CCOC(=O)c1cccc(NC(=O)CSc2nc(N)cc(N)n2)c1", "fluorescence artifact activation": "-0.04% (inactive)"}, {"molecule": "Cc1ccc(SCC(=O)OCC(=O)NCc2cccs2)cc1", "fluorescence artifact activation": "2.52% (inactive)"}, {"molecule": "CCN(CC)c1ccc(/C=c2\\sc3nc4ccccc4n3c2=O)c(O)c1", "fluorescence artifact activation": "3.44% (inactive)"}, {"molecule": "CC1(C)c2ccccc2N2CC(=O)N(CC(N)=O)C21C", "note": "(centres undefined)", "fluorescence artifact activation": "20.9% (active)"}, {"molecule": "COC(=O)c1c(=O)n(O)c2ccc(OC)cc2[n+]1[O-]", "fluorescence artifact activation": "0.04% (inactive)"}, {"molecule": "COc1cc(/C=N\\NC(=O)CC(=O)NCCc2ccccc2)ccc1O", "fluorescence artifact activation": "0.17% (inactive)"}, {"molecule": "CCCC[C@H]1COCCS(=O)(=O)N1Cc1ccc(F)cc1", "fluorescence artifact activation": "0.08% (inactive)"}, {"molecule": "CC(C)CC[n+]1ccccc1/C=C/c1ccc(N(C)C)cc1", "fluorescence artifact activation": "-0.07% (inactive)"}, {"molecule": "COc1ccc2nc(C)c3cc(C)oc3c2c1", "fluorescence artifact activation": "8.29% (inactive)"}]}]}
